From ChEMBL document CHEMBL3046823, “Insect muscarinic acetylcholine receptor: pharmacological and toxicological profiles of antagonists and agonists” (J Agric Food Chem, 2007)

Assays:
[1] = target: T1, Muscarinic acetylcholine receptor DM1 (Drosophila melanogaster, UniProt P16395); test: Displacement of [3H]QNB from Drosophila melanogaster mAChR by scintillation counting
[2] = target: T1, Muscarinic acetylcholine receptor DM1; test: Displacement of [3H]AF-DX 384 from Drosophila melanogaster mAChR by scintillation counting
Musca domestica [3] = test: Toxicity to Musca domestica (house fly) assessed as mortality at 75 ug/fly measured after 24 hr; assay type: functional
In short: (§1)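 Insecticide-susceptible adult female Musca (~25 mg) received PPP (2.5 µg/fly in 0.5 µL acetone, abdominal ventrum), then 90 min at room temperature. The compound (active ingredient) was given by intrathoracic injection in 0.22 µL water or 25-50% Me2SO/water. Mortality was scored at 0.5, 1.0, 1.5, 2.5 and 24 h.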

Musca domestica [4] = test: Toxicity to Musca domestica (house fly) assessed as mortality at 75 ug/fly measured after 2.5 hr; assay type: functional; in short: as §1
Musca domestica [5] = test: Toxicity to Musca domestica (house fly) assessed as mortality at 75 ug/fly measured after 1.5 hr; assay type: functional; in short: as §1
Musca domestica [6] = test: Toxicity to Musca domestica (house fly) assessed as mortality at 75 ug/fly measured after 1 hr; assay type: functional; in short: as §1
Musca domestica [7] = test: Toxicity to Musca domestica (house fly) assessed as mortality at 75 ug/fly measured after 0.5 hr; assay type: functional; in short: as §1
Musca domestica [8] = test: Toxicity to Musca domestica (house fly) assessed as mortality at 25 ug/fly measured after 24 hr; assay type: functional; in short: as §1
Musca domestica [9] = test: Toxicity to Musca domestica (house fly) assessed as mortality at 25 ug/fly measured after 2.5 hr; assay type: functional; in short: as §1
Musca domestica [10] = test: Toxicity to Musca domestica (house fly) assessed as mortality at 25 ug/fly measured after 1.5 hr; assay type: functional; in short: as §1
Musca domestica [11] = test: Toxicity to Musca domestica (house fly) assessed as mortality at 25 ug/fly measured after 1 hr; assay type: functional; in short: as §1
Musca domestica [12] = test: Toxicity to Musca domestica (house fly) assessed as mortality at 25 ug/fly measured after 0.5 hr; assay type: functional; in short: as §1
Musca domestica [13] = test: Ex vivo inhibition of [3H]QNB binding in brain of Musca domestica (house fly) at 75 ug/fly measured after 24 hr; assay type: functional
In short: (§2)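 Adult female houseflies pretreated with PPP (2.5 µg/fly, topical in acetone, 90 min), then dosed by intrathoracic injection in 0.22 µL water or 25-50% Me2SO/water. Heads were taken 0.5 or 24 h later and homogenized (50 per batch) in 50 mM sodium phosphate pH 7.4. Filtrate (~800 µg protein) was bound with 0.5 nM [3H]QNB, 60 min, 25 °C. Values are relative to vehicle-treated flies; 6−8 measurements over two experiments.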

Musca domestica [14] = test: Ex vivo inhibition of [3H]QNB binding in brain of Musca domestica (house fly) at 75 ug/fly measured after 0.5 hr; assay type: functional; in short: as §2
Musca domestica [15] = test: Ex vivo inhibition of [3H]QNB binding in brain of Musca domestica (house fly) at 25 ug/fly measured after 24 hr; assay type: functional; in short: as §2
Musca domestica [16] = test: Ex vivo inhibition of [3H]QNB binding in brain of Musca domestica (house fly) at 25 ug/fly measured after 0.5 hr; assay type: functional; in short: as §2
Musca domestica [17] = test: Toxicity to Musca domestica (house fly) assessed as mortality at 6.25 ug/fly measured after 24 hr; assay type: functional; in short: as §1
Musca domestica [18] = test: Toxicity to Musca domestica (house fly) assessed as mortality at 6.25 ug/fly measured after 2.5 hr; assay type: functional; in short: as §1
Musca domestica [19] = test: Toxicity to Musca domestica (house fly) assessed as mortality at 6.25 ug/fly measured after 1.5 hr; assay type: functional; in short: as §1
Musca domestica [20] = test: Toxicity to Musca domestica (house fly) assessed as mortality at 6.25 ug/fly measured after 1 hr; assay type: functional; in short: as §1
Musca domestica [21] = test: Toxicity to Musca domestica (house fly) assessed as mortality at 6.25 ug/fly measured after 0.5 hr; assay type: functional; in short: as §1
Musca domestica [22] = test: Toxicity to Musca domestica (house fly) assessed as mortality at 7.5 ug/fly measured after 24 hr; assay type: functional; in short: as §1
Musca domestica [23] = test: Toxicity to Musca domestica (house fly) assessed as mortality at 7.5 ug/fly measured after 2.5 hr; assay type: functional; in short: as §1
Musca domestica [24] = test: Toxicity to Musca domestica (house fly) assessed as mortality at 7.5 ug/fly measured after 1.5 hr; assay type: functional; in short: as §1
Musca domestica [25] = test: Toxicity to Musca domestica (house fly) assessed as mortality at 7.5 ug/fly measured after 1 hr; assay type: functional; in short: as §1
Musca domestica [26] = test: Toxicity to Musca domestica (house fly) assessed as mortality at 7.5 ug/fly measured after 0.5 hr; assay type: functional; in short: as §1
[27] = target: Muscarinic acetylcholine receptor DM1 (Drosophila melanogaster) (UniProt P16395); test: Displacement of [3H]QNB from Drosophila melanogaster mAChR at 100000 nM by scintillation counting
Chain of Muscarinic acetylcholine receptor DM1 (Drosophila melanogaster) (P16395 whole entry): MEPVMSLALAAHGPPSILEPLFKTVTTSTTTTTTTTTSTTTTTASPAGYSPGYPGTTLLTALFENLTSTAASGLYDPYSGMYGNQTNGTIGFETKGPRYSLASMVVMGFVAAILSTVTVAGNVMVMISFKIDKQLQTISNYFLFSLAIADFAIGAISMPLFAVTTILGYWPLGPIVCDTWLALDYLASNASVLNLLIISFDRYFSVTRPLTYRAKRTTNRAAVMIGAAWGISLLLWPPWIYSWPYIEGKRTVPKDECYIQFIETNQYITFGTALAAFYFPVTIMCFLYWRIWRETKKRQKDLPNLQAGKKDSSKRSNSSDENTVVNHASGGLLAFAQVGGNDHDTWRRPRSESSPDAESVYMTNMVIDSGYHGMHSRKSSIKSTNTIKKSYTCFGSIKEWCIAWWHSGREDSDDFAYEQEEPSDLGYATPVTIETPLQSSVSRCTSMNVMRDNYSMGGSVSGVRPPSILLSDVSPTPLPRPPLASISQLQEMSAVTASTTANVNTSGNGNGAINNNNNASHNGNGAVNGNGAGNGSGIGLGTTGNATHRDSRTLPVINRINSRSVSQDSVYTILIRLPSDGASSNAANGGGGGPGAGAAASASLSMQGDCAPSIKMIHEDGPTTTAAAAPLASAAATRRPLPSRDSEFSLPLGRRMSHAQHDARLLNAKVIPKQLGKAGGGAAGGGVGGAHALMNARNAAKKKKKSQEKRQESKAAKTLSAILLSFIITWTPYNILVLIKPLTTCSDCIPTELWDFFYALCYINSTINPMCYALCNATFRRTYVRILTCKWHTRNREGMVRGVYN

[28] = target: Muscarinic acetylcholine receptor DM1 (Drosophila melanogaster) (UniProt P16395); test: Displacement of [3H]AF-DX 384 from Drosophila melanogaster mAChR at 100000 nM by scintillation counting
Musca domestica [29] = test: Ex vivo inhibition of [3H]QNB binding in brain of Musca domestica (house fly) at 7.5 ug/fly measured after 24 hr; assay type: functional; in short: as §2
Musca domestica [30] = test: Ex vivo inhibition of [3H]QNB binding in brain of Musca domestica (house fly) at 7.5 ug/fly measured after 0.5 hr; assay type: functional; in short: as §2

T1 sequence (P16395 whole entry): as above

| Compound | Ki [1] [nM] | Ki [2] [nM] | Activity (Musca domestica [3]) [%] | Activity (Musca domestica [4]) [%] | Activity (Musca domestica [5]) [%] | Activity (Musca domestica [6]) [%] | Activity (Musca domestica [7]) [%] | Activity (Musca domestica [8]) [%] | Activity (Musca domestica [9]) [%] | Activity (Musca domestica [10]) [%] | Activity (Musca domestica [11]) [%] | Activity (Musca domestica [12]) [%] | further results |
| --- | --- | --- | --- | --- | --- | --- | --- | --- | --- | --- | --- | --- | --- |
| CN1[C@@H]2CC[C@H]1C[C@@H](OC(=O)N1Cc3ccccc3NC1=O)C2 | 640 | 570 | 7 | 17 | 23 | 43 | 70 | 0 | 0 | 10 | 17 | 23 |  |
| Cc1noc(C2CN3CCC2CC3)n1 (centres undefined) | 1320 | 1330 | 13 | 33 | 60 | 83 | 100 | 3 | 3 | 13 | 20 | 47 | inhibition (INH) (Musca domestica [13]): 16%; inhibition (INH) (Musca domestica [14]): 80%; inhibition (INH) (Musca domestica [15]): 9%; inhibition (INH) (Musca domestica [16]): 49% |
| CCCN(CCC)CC1CCCCN1CCNC(=O)N1c2ccccc2C(=O)Nc2cccnc21 (centres undefined) | 4.8 | 6.1 |  |  |  |  |  |  |  |  |  |  | Activity (Musca domestica [17]): 3%; Activity (Musca domestica [18]): 3%; Activity (Musca domestica [19]): 3%; Activity (Musca domestica [20]): 3%; Activity (Musca domestica [21]): 30% |
| C[C@H](C1=C(CCN(C)C)Cc2ccccc21)c1ccccn1 | 510 | 660 | 23 | 97 | 100 | 100 | 100 | 3 | 17 | 40 | 70 | 100 | inhibition (INH) (Musca domestica [13]): 28%; inhibition (INH) (Musca domestica [14]): 81%; inhibition (INH) (Musca domestica [15]): 0%; inhibition (INH) (Musca domestica [16]): 41%; Activity (Musca domestica [22]): 0%; Activity (Musca domestica [23]): 0%; Activity (Musca domestica [24]): 0%; Activity (Musca domestica [25]): 0%; Activity (Musca domestica [26]): 10% |
| CCOC(=O)c1c(C)[nH]c2ccc3c(c12)CN1CCc2cc(OC)ccc2C1O3 (centres undefined) | 1030 | 1430 |  |  |  |  |  | 13 | 13 | 13 | 13 | 20 |  |
| O=[N+]([O-])/N=C1\NCCN1Cc1ccc(Cl)nc1 |  |  |  |  |  |  |  |  |  |  |  |  | inhibition [27]: 1%; inhibition [28]: 3% |
| C[N+]1(C)CCC(OC(=O)C(c2ccccc2)c2ccccc2)CC1.[I-] [4-DAMP] | 15 | 18 | 33 | 60 | 57 | 67 | 100 | 10 | 20 | 40 | 47 | 60 | inhibition (INH) (Musca domestica [15]): 59%; inhibition (INH) (Musca domestica [16]): 92%; inhibition (INH) (Musca domestica [29]): 49%; inhibition (INH) (Musca domestica [30]): 79%; Activity (Musca domestica [22]): 7%; Activity (Musca domestica [23]): 3%; Activity (Musca domestica [24]): 7%; Activity (Musca domestica [25]): 10%; Activity (Musca domestica [26]): 10% |
| Cc1ccc(C[N+](C)(C)C)o1 [5-METHYLFURMETHIODIDE] | 14900 | 12300 |  |  |  |  |  |  |  |  |  |  |  |
| CC(=O)OC1CN2CCC1CC2 (centres undefined) [ACECLIDINE] | 130000 | 114000 | 3 | 10 | 27 | 30 | 100 | 0 | 3 | 3 | 3 | 33 |  |
| CC#CCOC(=O)C1=CCCN(C)C1 [ARECAIDINE BUT-2-YNYL ESTER] | 1500 | 1560 | 4 | 8 | 9 | 9 | 10 | 3 | 3 | 3 | 3 | 3 |  |
| C#CCOC(=O)C1=CCCN(C)C1 [ARECAIDINE PROPARGYL ESTER] | 4490 | 5200 | 87 | 100 | 100 | 100 | 100 | 0 | 0 | 0 | 0 | 17 |  |
| CCOP(=O)(OCC)Oc1nc(Cl)c(Cl)cc1Cl [CHLORPHRIFOS OXON] | > 100000 | > 100000 |  |  |  |  |  |  |  |  |  |  | inhibition [27]: 17%; inhibition [28]: 29% |
| O=[N+]([O-])NC1=NCCN1Cc1ccc(Cl)nc1 [IMIDACLOPRID] | > 100000 | > 100000 |  |  |  |  |  |  |  |  |  |  |  |
| COc1ccccc1CNCCCCCCNCCCCCCCCNCCCCCCNCc1ccccc1OC.Cl.Cl.Cl.Cl [METHOCTRAMINE HYDROCHLORIDE] | 2850 | 3860 |  |  |  |  |  | 100 | 100 | 100 | 100 | 100 | Activity (Musca domestica [22]): 3%; Activity (Musca domestica [23]): 0%; Activity (Musca domestica [24]): 0%; Activity (Musca domestica [25]): 10%; Activity (Musca domestica [26]): 17% |
| C[N+]1(C)[C@@H]2CC[C@H]1C[C@@H](OC(=O)C(CO)c1ccccc1)C2.O=[N+]([O-])[O-] (some centres undefined) [METHYLATROPINE NITRATE] | 2.4 | 1.8 | 7 | 20 | 20 | 23 | 23 | 13 | 7 | 7 | 7 | 17 |  |
| CCN(CC)CC1CCCCN1CC(=O)N1c2ccccc2C(=O)Nc2cccnc21 (centres undefined) [OTENZEPAD] | 1220 | 1380 |  |  |  |  |  |  |  |  |  |  | Activity (Musca domestica [17]): 3%; Activity (Musca domestica [18]): 10%; Activity (Musca domestica [19]): 10%; Activity (Musca domestica [20]): 10%; Activity (Musca domestica [21]): 17% |
| O=C1CCCN1CC#CCN1CCCC1 [OXOTREMORINE] | 19400 | 21500 |  |  |  |  |  |  |  |  |  |  |  |
| CCOP(=O)(OCC)Oc1ccc([N+](=O)[O-])cc1 [PARAOXON] | > 100000 | > 100000 |  |  |  |  |  |  |  |  |  |  | inhibition [27]: 0%; inhibition [28]: 13% |
| CC[C@@H]1C(=O)OC[C@@H]1Cc1cncn1C [PILOCARPINE] |  |  | 7 | 7 | 10 | 23 | 67 | 0 | 0 | 0 | 0 | 3 |  |
| CN1CCN(CC(=O)N2c3ccccc3C(=O)Nc3cccnc32)CC1 [PIRENZEPINE] | 430 | 390 | 10 | 13 | 20 | 27 | 27 | 7 | 7 | 7 | 7 | 20 |  |
| Br.CN1[C@@H]2C[C@@H](OC(=O)[C@H](CO)c3ccccc3)C[C@H]1[C@@H]1O[C@@H]12.O.O.O [SCOPOLAMINE HYDROBROMIDE] |  |  | 0 | 0 | 0 | 3 | 20 | 3 | 3 | 3 | 3 | 10 |  |
